Source: ChEMBL document CHEMBL4689842, “EUbOPEN Chemogenomics Library wave 1” (2021)

Test system: Fibroblast
Assay: Multiplex assay against human fibroblast
Type: toxicity, cell-based
How it was run: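 Per cents of healthy-nucleus cells form the tubulin, mitochondrial-mass and membrane-permeability phenotype values. Live cells were stained at seeding with Hoechst33342, BioTracker Green Microtubule Cytoskeleton Dye, MitoTracker Red and Annexin V Alexa Fluor 680. After compound addition they were imaged on a CQ1 microscope at 37°C and 5% CO2, and CellPathfinder machine-learning gating split them into Hoechst high-intensity objects or normal cells, normal cells into healthy, pyknosed or fragmented nuclei, and pyknosed cells into mitotic or apoptotic.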

[1] = 12 h, 1 µM, compound concentration 1 uM, replicate 1
[2] = 12 h, 1 µM, compound concentration 1 uM, replicate 2
[3] = 12 h, 10 µM, compound concentration 10 uM, replicate 1
[4] = 12 h, 10 µM, compound concentration 10 uM, replicate 2
[5] = 24 h, 1 µM, compound concentration 1 uM, replicate 1
[6] = 24 h, 1 µM, compound concentration 1 uM, replicate 2
[7] = 24 h, 10 µM, compound concentration 10 uM, replicate 1
[8] = 24 h, 10 µM, compound concentration 10 uM, replicate 2

COc1cc2c(Nc3ccc(NC(=O)c4ccccc4)cc3)ncnc2cc1OCCCN1CCOCC1
Population Apoptotic (%) [1]: 55% | Population Fragmented Nuclei (%) [1]: 25% | Population Healthy Nuclei (%) [1]: 53% | Population Hoechst High Intensity Objects (%) [1]: 35% | Population Membrane Permeable-Phenotype (%) [1]: 9% | Population Mitochondria Different-Phenotype (%) [1]: 10% | Population Mitotic Cells (%) [1]: 44% | Population Normal (%) [1]: 64% | Population Pyknosed Nuclei (%) [1]: 20% | Population Tubulin-Different-Phenotype (%) [1]: 41% | Total Cell Count [1]: 470 | Population Apoptotic (%) [2]: 33% | Population Fragmented Nuclei (%) [2]: 44% | Population Healthy Nuclei (%) [2]: 46% | Population Hoechst High Intensity Objects (%) [2]: 30% | Population Membrane Permeable-Phenotype (%) [2]: 22% | Population Mitochondria Different-Phenotype (%) [2]: 12% | Population Mitotic Cells (%) [2]: 66% | Population Normal (%) [2]: 69% | Population Pyknosed Nuclei (%) [2]: 8% | Population Tubulin-Different-Phenotype (%) [2]: 64% | Total Cell Count [2]: 97 | Population Apoptotic (%) [3]: 82% | Population Fragmented Nuclei (%) [3]: 39% | Population Healthy Nuclei (%) [3]: 49% | Population Hoechst High Intensity Objects (%) [3]: 19% | Population Membrane Permeable-Phenotype (%) [3]: 9% | Population Mitochondria Different-Phenotype (%) [3]: 5% | Population Mitotic Cells (%) [3]: 17% | Population Normal (%) [3]: 80% | Population Pyknosed Nuclei (%) [3]: 11% | Population Tubulin-Different-Phenotype (%) [3]: 4% | Total Cell Count [3]: 250 | Population Apoptotic (%) [4]: 0% | Population Fragmented Nuclei (%) [4]: 70% | Population Healthy Nuclei (%) [4]: 27% | Population Hoechst High Intensity Objects (%) [4]: 41% | Population Membrane Permeable-Phenotype (%) [4]: 0% | Population Mitochondria Different-Phenotype (%) [4]: 7% | Population Mitotic Cells (%) [4]: 100% | Population Normal (%) [4]: 58% | Population Pyknosed Nuclei (%) [4]: 2% | Population Tubulin-Different-Phenotype (%) [4]: 7% | Total Cell Count [4]: 82 | Population Apoptotic (%) [5]: 61% | Population Fragmented Nuclei (%) [5]: 26% | Population Healthy Nuclei (%) [5]: 47% | Population Hoechst High Intensity Objects (%) [5]: 46% | Population Membrane Permeable-Phenotype (%) [5]: 14% | Population Mitochondria Different-Phenotype (%) [5]: 17% | Population Mitotic Cells (%) [5]: 38% | Population Normal (%) [5]: 53% | Population Pyknosed Nuclei (%) [5]: 26% | Population Tubulin-Different-Phenotype (%) [5]: 59% | Total Cell Count [5]: 391 | Population Apoptotic (%) [6]: 58% | Population Fragmented Nuclei (%) [6]: 34% | Population Healthy Nuclei (%) [6]: 42% | Population Hoechst High Intensity Objects (%) [6]: 41% | Population Membrane Permeable-Phenotype (%) [6]: 23% | Population Mitochondria Different-Phenotype (%) [6]: 33% | Population Mitotic Cells (%) [6]: 41% | Population Normal (%) [6]: 58% | Population Pyknosed Nuclei (%) [6]: 24% | Population Tubulin-Different-Phenotype (%) [6]: 52% | Total Cell Count [6]: 85 | Population Apoptotic (%) [7]: 76% | Population Fragmented Nuclei (%) [7]: 31% | Population Healthy Nuclei (%) [7]: 55% | Population Hoechst High Intensity Objects (%) [7]: 22% | Population Membrane Permeable-Phenotype (%) [7]: 6% | Population Mitochondria Different-Phenotype (%) [7]: 3% | Population Mitotic Cells (%) [7]: 24% | Population Normal (%) [7]: 77% | Population Pyknosed Nuclei (%) [7]: 13% | Population Tubulin-Different-Phenotype (%) [7]: 5% | Total Cell Count [7]: 248 | Population Apoptotic (%) [8]: 66% | Population Fragmented Nuclei (%) [8]: 69% | Population Healthy Nuclei (%) [8]: 25% | Population Hoechst High Intensity Objects (%) [8]: 32% | Population Membrane Permeable-Phenotype (%) [8]: 15% | Population Mitochondria Different-Phenotype (%) [8]: 7% | Population Mitotic Cells (%) [8]: 33% | Population Normal (%) [8]: 67% | Population Pyknosed Nuclei (%) [8]: 5% | Population Tubulin-Different-Phenotype (%) [8]: 15% | Total Cell Count [8]: 77

c1ccc2oc(-c3csc(C4CCN(Cc5nc6ncccc6[nH]5)CC4)n3)cc2c1
Population Apoptotic (%) [1]: 73% | Population Fragmented Nuclei (%) [1]: 30% | Population Healthy Nuclei (%) [1]: 55% | Population Hoechst High Intensity Objects (%) [1]: 15% | Population Membrane Permeable-Phenotype (%) [1]: 9% | Population Mitochondria Different-Phenotype (%) [1]: 10% | Population Mitotic Cells (%) [1]: 26% | Population Normal (%) [1]: 85% | Population Pyknosed Nuclei (%) [1]: 13% | Population Tubulin-Different-Phenotype (%) [1]: 12% | Total Cell Count [1]: 160 | Population Apoptotic (%) [2]: 25% | Population Fragmented Nuclei (%) [2]: 59% | Population Healthy Nuclei (%) [2]: 28% | Population Hoechst High Intensity Objects (%) [2]: 34% | Population Membrane Permeable-Phenotype (%) [2]: 15% | Population Mitochondria Different-Phenotype (%) [2]: 5% | Population Mitotic Cells (%) [2]: 75% | Population Normal (%) [2]: 65% | Population Pyknosed Nuclei (%) [2]: 11% | Population Tubulin-Different-Phenotype (%) [2]: 26% | Total Cell Count [2]: 103 | Population Apoptotic (%) [3]: 63% | Population Fragmented Nuclei (%) [3]: 25% | Population Healthy Nuclei (%) [3]: 55% | Population Hoechst High Intensity Objects (%) [3]: 11% | Population Membrane Permeable-Phenotype (%) [3]: 3% | Population Mitochondria Different-Phenotype (%) [3]: 1% | Population Mitotic Cells (%) [3]: 36% | Population Normal (%) [3]: 88% | Population Pyknosed Nuclei (%) [3]: 19% | Population Tubulin-Different-Phenotype (%) [3]: 4% | Total Cell Count [3]: 190 | Population Apoptotic (%) [4]: 66% | Population Fragmented Nuclei (%) [4]: 65% | Population Healthy Nuclei (%) [4]: 28% | Population Hoechst High Intensity Objects (%) [4]: 35% | Population Membrane Permeable-Phenotype (%) [4]: 21% | Population Mitochondria Different-Phenotype (%) [4]: 0% | Population Mitotic Cells (%) [4]: 33% | Population Normal (%) [4]: 64% | Population Pyknosed Nuclei (%) [4]: 6% | Population Tubulin-Different-Phenotype (%) [4]: 0% | Total Cell Count [4]: 76 | Population Apoptotic (%) [5]: 50% | Population Fragmented Nuclei (%) [5]: 38% | Population Healthy Nuclei (%) [5]: 51% | Population Hoechst High Intensity Objects (%) [5]: 12% | Population Membrane Permeable-Phenotype (%) [5]: 10% | Population Mitochondria Different-Phenotype (%) [5]: 4% | Population Mitotic Cells (%) [5]: 50% | Population Normal (%) [5]: 87% | Population Pyknosed Nuclei (%) [5]: 9% | Population Tubulin-Different-Phenotype (%) [5]: 17% | Total Cell Count [5]: 165 | Population Apoptotic (%) [6]: 25% | Population Fragmented Nuclei (%) [6]: 64% | Population Healthy Nuclei (%) [6]: 28% | Population Hoechst High Intensity Objects (%) [6]: 39% | Population Membrane Permeable-Phenotype (%) [6]: 25% | Population Mitochondria Different-Phenotype (%) [6]: 0% | Population Mitotic Cells (%) [6]: 75% | Population Normal (%) [6]: 60% | Population Pyknosed Nuclei (%) [6]: 7% | Population Tubulin-Different-Phenotype (%) [6]: 25% | Total Cell Count [6]: 92 | Population Apoptotic (%) [7]: 90% | Population Fragmented Nuclei (%) [7]: 26% | Population Healthy Nuclei (%) [7]: 59% | Population Hoechst High Intensity Objects (%) [7]: 11% | Population Membrane Permeable-Phenotype (%) [7]: 2% | Population Mitochondria Different-Phenotype (%) [7]: 0% | Population Mitotic Cells (%) [7]: 9% | Population Normal (%) [7]: 88% | Population Pyknosed Nuclei (%) [7]: 13% | Population Tubulin-Different-Phenotype (%) [7]: 2% | Total Cell Count [7]: 183 | Population Apoptotic (%) [8]: 100% | Population Fragmented Nuclei (%) [8]: 59% | Population Healthy Nuclei (%) [8]: 34% | Population Hoechst High Intensity Objects (%) [8]: 34% | Population Membrane Permeable-Phenotype (%) [8]: 13% | Population Mitochondria Different-Phenotype (%) [8]: 6% | Population Mitotic Cells (%) [8]: 0% | Population Normal (%) [8]: 65% | Population Pyknosed Nuclei (%) [8]: 6% | Population Tubulin-Different-Phenotype (%) [8]: 0% | Total Cell Count [8]: 67
